# From PubChem BioAssay
# ALR inh: inhibitors of human sulfhydryl oxidase ALR; purified ALR, DTT oxidation, H2O2 HRP-luminol luminescence; P55789; hit rate 3.8% among 290,000; inhibition, % (no concentration beside the values);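 active = mean replicate inhibition above about 79%, with every replicate also reaching it, limit read from the data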
# ZTA DNA inh: counter-screen for EBNA-1 inhibitors: inhibitors of Epstein-Barr virus ZTA; P03206; ZTA-DNA binding, fluorescence polarization; inhibition, % at 11 µM; hit rate 0.15% among 320,000; in the data active = inhibition above about 33%
# Target sequence (P03206 whole entry, looked up): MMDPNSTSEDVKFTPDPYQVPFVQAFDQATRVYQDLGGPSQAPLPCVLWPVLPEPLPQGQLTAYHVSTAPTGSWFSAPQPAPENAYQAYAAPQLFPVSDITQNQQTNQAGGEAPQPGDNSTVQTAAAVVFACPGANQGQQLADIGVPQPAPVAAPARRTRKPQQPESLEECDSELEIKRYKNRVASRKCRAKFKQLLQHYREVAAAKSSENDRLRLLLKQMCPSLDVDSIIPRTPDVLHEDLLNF
# core dimer inh: blocks dimerization of HCV core protein | TR-FRET GST/Flag-core106 dimerization, 1536-well | AID 1899 | hit rate 0.33% among 300,000 | inhibition, % at 5 µM;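 active = inhibition above the mean of all tested compounds plus 3 SD, set per screening campaign, cut at about 45% in these data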
#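 test system = GST/Flag-tagged HCV core106 proteins | probe or stimulus = Eu donor and XL665 acceptor anti-tag antibodies | times = compound-protein-antibody incubation 4 h at 22.5 °C | signal = TR-FRET, excitation 340 nm, emission 617 and 671 nm | measure = percent inhibition of core106 dimerization signal | controls = wells lacking GST-core106 and wells with excess unlabelled core106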
# PfM18AAP inh-1: blocks P. falciparum M18 aspartyl aminopeptidase | recombinant PfM18AAP, H-Glu-NHMec fluorogenic cleavage | inhibition, % at 7.35 µM | hit rate 1.2% among 290,000;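 active = inhibition above the campaign mean inhibition over all tested compounds plus 3 SD, cut at about 28% in these data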;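 also: 0% = plate median of test compound wells and 100% = 2 mM ZnCl2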
# NS3 helicase inh: blocks Hepatitis C virus NS3 helicase unwinding. NS3 helicase DNA unwinding, Cy5 molecular beacon fluorescence. inhibition, % at 10.9 µM. hit rate 0.56% among 290,000;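 active = inhibition above the mean of all tested compounds plus 3 SD, set per campaign, cut at about 35% in these data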;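 also: 0% = DMSO wells and 100% = thioflavine S control wells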
#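 Assay system – hepatitis C virus NS3 helicase domain fragment enzyme · Buffer or medium – MOPS pH 6.5, MgCl2, DTT, Tween20, BSA · Reagent – Cy5/quencher beacon DNA duplex and ATP to start · Compound – single 10.9 µM dose · Timing – 1 h at 25 °C · Technique – Cy5 beacon fluorescence read at start and 1 h · Measure – % inhibition of unwinding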
# EBNA-1 inh: blocks EBNA-1 binding to DNA; EBNA-1 DNA binding, fluorescence polarization; hit rate 0.34% among 300,000; inhibition, % at 14.8 µM; in the data active = inhibition above about 28%
# PfM18AAP inh-2: confirmation of Plasmodium falciparum M18 aspartyl aminopeptidase inhibitors; shares compounds with PfM18AAP inh-1; recombinant PfM18AAP, H-Glu-NHMec fluorogenic cleavage; inhibition, % at 7.35 µM; hit rate 28% among 2,400; AID 2170;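 active = mean inhibition over replicate wells above the hit cutoff set for the earlier primary screen, cut at about 29% in these data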;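 also: 0% = median of test compound wells and 100% = 2 mM ZnCl2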
# CTSL1 confirm: counter-screen for PFM18AAP inhibitors: confirmation of human cathepsin L inhibitors. shares compounds with PfM18AAP inh-1. purified cathepsin L1, Z-Leu-Arg-MCA fluorescence. inhibition, % at 5.96 µM. 2,400 tested, under 10 active. AID 2178;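 active = average inhibition across replicates above the hit cutoff set in the earlier primary screen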;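 also: 0% = median of test compound wells and 100% = Z-Phe-Ala-diazomethylketone 1 µM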
# Target sequence (P07711 whole entry, looked up): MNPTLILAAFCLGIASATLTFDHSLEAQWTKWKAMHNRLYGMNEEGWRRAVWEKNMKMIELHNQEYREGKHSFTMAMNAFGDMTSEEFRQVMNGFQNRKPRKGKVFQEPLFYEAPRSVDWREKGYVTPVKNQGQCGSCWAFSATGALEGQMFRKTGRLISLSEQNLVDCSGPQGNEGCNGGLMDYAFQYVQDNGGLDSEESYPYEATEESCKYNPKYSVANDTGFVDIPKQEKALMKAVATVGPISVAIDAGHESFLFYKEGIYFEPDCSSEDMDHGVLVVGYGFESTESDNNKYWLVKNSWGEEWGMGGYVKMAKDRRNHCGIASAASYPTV
# An asterisk follows results filed as active; / = not tested or not shown. Sampled rows, rich in hits. Any-hit rate of the full collection: about 5.2%.
SMILES,ALR inh,ZTA DNA inh,core dimer inh,PfM18AAP inh-1,NS3 helicase inh,EBNA-1 inh,PfM18AAP inh-2,CTSL1 confirm
C=C(C)c1cccc(C(C)(C)NC(=O)NNC(=O)c2ccccc2O)c1,12,5,-2,40*,10,-25,-10,0
COc1cc(C(=S)N2CCOCC2)cc(OC)c1OC(=O)Cc1ccc(F)cc1,0,-13,2,36*,0,0,-8,1
O=C(NC(=S)Nn1cnnc1)c1cccc(Br)c1,12,16,-4,69*,-19,0,87*,1
CCCOc1ccc2c(c1)C(=NN=C(N)N)c1cc(OCCC)ccc1-2,-5,19,-15,10,-68,2,/,/
CCc1cc(CNC(=O)C2CCC(=O)N(Cc3cccc(F)c3)C2)on1 (centres undefined),2,17,-13,0,7,-8,/,/
COc1ccc(S(=O)(=O)Oc2ccccc2C(=S)N2CCOCC2)cc1,-9,-2,5,45*,-2,9,-13,4
CCn1ccnc1CN(C)C(=O)C1CCC(=O)N(Cc2cccc(F)c2)C1 (centres undefined),1,-12,-5,-6,21,-6,/,/
O=C(COC(=O)c1ccc(S(=O)(=O)C(F)F)cc1)Nc1ccccc1C(=O)NC1CC1,/,8,/,/,/,/,/,/
COc1ccc2c(c1OC)C(=O)OC2CC(=O)c1ccc(O)c(O)c1 (centres undefined),99*,1,-6,43*,1,10,19,0
O=S(=O)(NNC(=S)Nc1ccc(S(=O)(=O)Nc2ncccn2)cc1)c1ccc(Br)cc1,36,5,10,41*,3,10,-45,-9
Cc1ccccc1OCC1Cn2c(nc3c2c(=O)n(C)c(=O)n3C)O1 (centres undefined),-13,7,-5,2,-4,-4,/,/
COCc1cc(C)nc(SCC(=O)c2ccc(O)c(O)c2)c1C#N,37,1,-8,62*,8,6,39*,-2
O=[N+]([O-])c1ccc(N/N=C/c2ccc(OCc3cccc4ccccc34)cc2)nc1,11,5,12,45*,-8,-1,-38,2
Cc1ccc2oc(C(=O)NCCCN3CCOCC3)c(C)c2c1,3,4,8,-4,1,9,/,/
CCNc1nc(NC(C)(C)C)nc(N(CC)n2cnnc2)n1,-23,8,-6,-3,4,13,/,/
CCc1cc2c(CN3CCN(Cc4ccccc4)CC3)cc(=O)oc2cc1O,0,/,/,4,-14,/,/,/
Cc1cc2nc3c(=O)[nH]c(=O)[nH]c3nc2c([N+](=O)[O-])c1N,/,/,/,32*,12,/,1,0
Cc1csc(NC(=O)CSc2ccc3nnc(CCNS(=O)(=O)c4ccccc4)n3n2)n1,12,-8,-5,-14,5,-11,/,/
Cc1nnc(N/N=C/c2cc([N+](=O)[O-])c(N3CCC(C)CC3)cc2N2CCC(C)CC2)n1N,-25,-18,-2,50*,2,-10,-30,-1
Oc1ccc(N2CCN(Cc3nc4ccccc4[nH]3)CC2)cc1,99*,8,1,42*,4,12,-25,-5
COc1ccc(-n2nnnc2SCC(=O)c2ccc(O)c(O)c2)cc1,/,-11,-4,35*,5,8,30*,-4
C/C(=N\Nc1ccc([N+](=O)[O-])cc1)c1ccc(N)cc1,98*,7,-18,33*,-2,-11,-18,6
COc1ccc(NC(=O)c2cc3c(=O)n4ccccc4nc3n2C)cc1OC,-24,20,2,1,2,12,/,/
COC(=O)Nc1ccc(NC(C)=O)cc1,-21,4,2,-2,-3,7,/,/
CCCCCC(=O)NNC(=S)NC(=O)c1ccccc1[N+](=O)[O-],1,-5,-1,12,2,-5,/,/
SMILES,ALR inh,ZTA DNA inh,core dimer inh,PfM18AAP inh-1,NS3 helicase inh,EBNA-1 inh,PfM18AAP inh-2,CTSL1 confirm
Cc1cc(C)nc(SCNC(=O)c2ccc(Cl)cc2)n1,26,-19,-4,51*,-9,2,-29,0
O=C(Nc1ccncc1)c1cccc(S(=O)(=O)N2CCOCC2)c1,-1,-4,5,/,/,-4,/,/
Cc1nc(-c2ccc(F)cc2)c(CC(=O)N(C)CC(=O)Nc2ccc(F)cc2)s1,2,-5,1,/,/,-21,/,/
COc1ccc(/C=N/N2C(=O)CSC2=S)cc1,/,-8,4,49*,6,-8,-5,2
Cc1ccc(NC(=O)Nn2cnnc2)c(C)c1,-4,12,13,57*,-5,16,36*,0
Oc1cccc(Nc2c3ccccc3nc3ccccc23)c1,99*,-6,-6,37*,26,7,-48,4
OCCN1CCN(c2ncnc3sc4c(c23)CCCC4)CC1,-15,-10,-16,5,2,-17,/,/
Cc1ccc(S(=O)(=O)CCC(=O)OCC(=O)NC(C)c2ccc(F)cc2)cc1 (centres undefined),-1,-9,/,/,/,/,/,/
CSc1ncccc1C(=O)OCC(=O)c1[nH]c(C)c(C(C)=O)c1C,3,9,/,/,/,/,/,/
COc1cc(C2Nc3cccc4cccc(c34)N2)ccc1O,-54,8,16,46*,19,4,15,-1
CC(C)=NNc1nc2c(c(=O)[nH]c(=O)n2C)n1CCCc1ccccc1,0,-4,-6,36*,33,0,-29,-7
O=C(CCN1C(=O)C2CCCCC2C1=O)Nc1ccc(Br)cc1F (centres undefined),-2,5,-5,/,/,0,/,/
COc1cc2c(cc1OC)n(CC(=O)NC1CCCCCC1)n1c(C)cc(=O)nc21,-5,8,-5,-1,4,-4,/,/
Cc1ccc(C(c2c(C)[nH][nH]c2=O)c2c(C)[nH][nH]c2=O)cc1[N+](=O)[O-],38,2,-6,34*,-1,14,23,2
COc1ccc(-c2nnc3n2CCCCC3)cc1OC,/,-5,-4,0,4,-6,/,/
COc1cc(CN2CCNC(=O)C2CC(=O)N(C)CCN2CCOCC2)cc(OC)c1 (centres undefined),/,/,/,9,-7,/,/,/
COc1ccc(N2C(=O)/C(=C/N(C)C)NC2=S)cc1,70,-15,-3,80*,-4,-12,69*,6
COc1cc(/C=N/N2C(C)CCCC2C)cc(OC)c1O (centres undefined),100*,0,-21,39*,17,-26,-31,-8
COc1ccc(C2=NC(=O)NC2c2ccc(OC)cc2)cc1 (centres undefined),2,4,-10,5,-11,-7,/,/
CCOC(=O)/C=C1\SCC(=O)N1Cc1ccc(Br)cc1,-18,11,8,9,14,6,/,/
COc1ccccc1NC(=S)NC1CCCC1,/,7,0,/,/,-5,/,/
Cc1ccc(N2CCN(S(=O)(=O)c3ccc(Cl)s3)CC2C)cc1 (centres undefined),6,7,6,3,-3,2,/,/
